From ChEMBL document CHEMBL2069191, “Antitrypanosomal and antioxidant properties of 4-hydroxycoumarins derivatives” (2012)
Activity calls are given as the source filed them. The rule behind the calls is not given here.

What was measured:
Type in all cases: functional
[1] = Antioxidant activity against APPH radical assessed as trolox equivalent incubated for 15 mins prior to APPH addition measured every 1 min by 120 mins by fluorescein-based ORAC method
In short: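 Peroxyl-radical scavenging by ORAC-FL. Fluorescein (40 nM final) and compound in methanol (0.3–2 M range, as printed) in 75 mM sodium phosphate buffer pH 7.4. Preincubated 15 min at 37 °C, then AAPH (18 mM final) added. Fluorescence read at ex 485/em 528 nm every 1 min for 120 min. Area under the decay curve calculated, expressed relative to trolox. Means SD.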

[2] = Antioxidant activity assessed as inhibition of hydroxyl radical production at 1 mM after 5 mins by ESR spectrophotometry
In short: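 Hydroxyl radical generated in N,N-dimethylformamide with NaOH (3 mM final), DMPO spin trap (30 mM final) and 30% hydrogen peroxide. Compounds at 1 mM final. EPR spectrum recorded after 5 min of reaction, with % scavenging derived from it.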

Trypanosoma cruzi = assay: Antitrypanosomal activity against trypomastigote stage of Trypanosoma cruzi Dm28c at 10 umol/L after 24 hrs by MTT assay
In short: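 Parasites at 10⁷ per mL exposed to compound in DMSO ([…] final as printed, DMSO below 0.1% v/v) for 24 h at 37 °C. Nifurtimox served as positive control. Colorimetric read-out of viable parasites by absorbance at 570 nm.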

Oc1cc(O)c2c(c1)OC(c1ccc(O)c(O)c1)C(O)C2 (centres undefined)
Activity [1]: 6.76 equiv

Cc1ccc(-c2c(O)c3ccccc3oc2=O)cc1
inhibition [2]: 34.6%
Activity (Trypanosoma cruzi): 16.7%
Activity [1]: 6.5 equiv

CC1CS(=O)(=O)CCN1/N=C/c1ccc([N+](=O)[O-])o1 (centres undefined) [NIFURTIMOX]
Activity (Trypanosoma cruzi): 52.5%

O=c1oc2ccccc2c(O)c1-c1ccc(Cl)cc1
inhibition [2]: 31.3%
Activity (Trypanosoma cruzi): 30.7%
Activity [1]: 3.9 equiv

O=c1oc2ccc(Cl)cc2c(O)c1-c1cccc(O)c1
inhibition [2]: 100%
Activity (Trypanosoma cruzi): inactive
Activity [1]: 7.7 equiv

COc1ccc(-c2c(O)c3ccccc3oc2=O)cc1
inhibition [2]: 46.3%
Activity (Trypanosoma cruzi): 1.6%
Activity [1]: 5.7 equiv

O=c1oc2ccccc2c(O)c1-c1ccccc1
inhibition [2]: 45.1%
Activity (Trypanosoma cruzi): 21.1%
Activity [1]: 4.4 equiv

O=c1cc(O)c2ccccc2o1
inhibition [2]: 61.9%
Activity (Trypanosoma cruzi): inactive
Activity [1]: 4.2 equiv

O=c1c(O)c(-c2ccc(O)c(O)c2)oc2cc(O)cc(O)c12
Activity [1]: 7.28 equiv

O=c1oc2ccccc2c(O)c1-c1cccc(O)c1
inhibition [2]: 40.2%
Activity (Trypanosoma cruzi): 3.9%
Activity [1]: 4.9 equiv
